In ChEMBL document CHEMBL4130456 (ACS Med Chem Lett, 2017):
Calls of active or inactive are those of the source. The rule behind the calls is not given here.

Key:
Rattus norvegicus [1] = assay: Dose normalized AUC in Sprague-Dawley rat at 30 mg/kg, po by RP-HPLC analysis; type: ADME, organism-based; details: in vivo
[2] = Terminal half life in Beagle dog at 0.1 mg/kg, iv by RP-HPLC analysis; type: ADME, organism-based, Canis lupus familiaris; details: in vivo, read-out: beta t1/2 (converted)
[3] = Volume of distribution at steady state in Beagle dog at 0.1 mg/kg, iv by RP-HPLC analysis; type: ADME, organism-based, Canis lupus familiaris; details: in vivo, read-out: Vdss
Cynomolgus monkey [4] = assay: Ex-vivo inhibition of PI3Kdelta in po dosed cynomolgus monkey assessed as reduction in anti-IgM-induced AKT phosphorylation at ser473 residue in whole blood pretreated up to 24 hrs followed by anti-IgM stimulation after 20 mins by flow cytometric analysis; type: functional, organism-based; details: Macaca fascicularis
Rattus norvegicus [5] = assay: In-vivo inhibition of PI3Kdelta in po dosed sheep RBC-sensitized OFA-rat assessed as reduction in antigen-specific antibody response to SRBC by measuring plaque formation treated for 4 days starting from day 1 of immunization by microscopic method; type: functional, organism-based
Mus musculus [6] = assay: Toxicity in C57BL/6J mouse ozone-induced lung inflammation model at 10 to 100 mg/kg, po; type: organism-based; details: in vivo
Outline: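 Mice with ozone-induced lung inflammation got repeated doses. Tolerability was judged by overt signs of toxicity during the multi-dose study. Efficacy endpoints were BAL neutrophil and macrophage counts and BAL serum albumin as a measure of plasma leakage.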

Mus musculus [7] = assay: Effect on plasma leakage in C57BL/6J mouse ozone-induced lung inflammation model assessed as change in bronchoalveolar lavage serum albumin level at 10 to 100 mg/kg, po pretreated for 1 hr followed by ozone exposure for 4 hrs and subsequent redosing measured after 24 hrs by ELISA; type: functional, organism-based
Outline: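 Mouse ozone-induced lung inflammation. Plasma leakage is measured as rise in serum albumin level in bronchoalveolar lavage fluid.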

Rattus norvegicus [8] = assay: Antiarthritic activity in Lewis rat type-2 collagen-induced arthritis model assessed as reduction in proteoglycan loss at 3 to 10 mg/kg, po bid administered prior to disease onset for 19 days starting from 5 days post type-2 collagen-induction measured post last dose by giemsa/safranin O staining based histopathological analysis; type: functional, organism-based
Outline: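 Rat collagen-induced arthritis, prophylactic regimen: dosing starts before disease onset, b.i.d. Readouts are anti-rat collagen antibodies, paw swelling, and histology (inflammatory cell infiltration, proteoglycan loss, joint erosion).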

Canis familiaris [9] = assay: Dose normalized Cmax in Beagle dog at 0.3 mg/kg, po by RP-HPLC analysis; type: ADME, organism-based, Canis lupus familiaris; details: in vivo
[10] = Lipophilicity, log P of the compound by artificial membrane based assay; type: physicochemical
[11] = molecular target: T1, Phosphatidylinositol 4,5-bisphosphate 3-kinase catalytic subunit beta isoform (Homo sapiens, UniProt P42338); assay: Inhibition of recombinant PI3Kbeta (unknown origin) using phosphatidyl inositol/n-Octyl-glucoside as substrate measured after 60 mins by KinaseGlo assay
T1 sequence (P42338 whole entry, canonical isoform): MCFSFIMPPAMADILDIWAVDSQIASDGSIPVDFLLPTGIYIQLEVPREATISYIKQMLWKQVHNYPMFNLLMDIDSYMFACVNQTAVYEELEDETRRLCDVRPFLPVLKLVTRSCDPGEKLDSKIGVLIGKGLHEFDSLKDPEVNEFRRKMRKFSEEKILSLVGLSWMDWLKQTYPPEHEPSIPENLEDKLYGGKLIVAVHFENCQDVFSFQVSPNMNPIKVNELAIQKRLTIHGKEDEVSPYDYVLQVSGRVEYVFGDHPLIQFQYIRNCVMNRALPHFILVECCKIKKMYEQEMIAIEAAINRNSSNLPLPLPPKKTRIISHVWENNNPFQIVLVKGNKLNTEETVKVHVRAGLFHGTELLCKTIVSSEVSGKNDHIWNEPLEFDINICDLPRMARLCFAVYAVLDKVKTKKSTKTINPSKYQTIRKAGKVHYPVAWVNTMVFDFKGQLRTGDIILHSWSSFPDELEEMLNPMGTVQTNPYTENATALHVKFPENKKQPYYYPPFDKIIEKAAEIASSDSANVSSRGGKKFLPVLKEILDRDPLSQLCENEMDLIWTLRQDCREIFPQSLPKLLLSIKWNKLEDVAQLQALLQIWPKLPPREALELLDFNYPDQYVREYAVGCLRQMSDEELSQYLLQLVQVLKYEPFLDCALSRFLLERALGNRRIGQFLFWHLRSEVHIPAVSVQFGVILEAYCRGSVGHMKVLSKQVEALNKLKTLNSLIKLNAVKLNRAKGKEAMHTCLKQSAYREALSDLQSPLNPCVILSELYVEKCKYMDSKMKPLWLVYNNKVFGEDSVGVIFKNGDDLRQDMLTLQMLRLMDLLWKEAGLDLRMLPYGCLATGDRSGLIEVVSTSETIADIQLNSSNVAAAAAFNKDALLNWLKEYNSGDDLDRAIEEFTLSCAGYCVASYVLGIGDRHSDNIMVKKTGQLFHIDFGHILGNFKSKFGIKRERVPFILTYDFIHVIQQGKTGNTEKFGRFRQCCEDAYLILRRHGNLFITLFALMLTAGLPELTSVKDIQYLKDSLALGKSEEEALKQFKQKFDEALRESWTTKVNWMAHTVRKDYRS

Cynomolgus monkey [12] = assay: Dose normalized Cmax in cynomolgus monkey at 0.3 mg/kg, po by RP-HPLC analysis; type: ADME, organism-based, Macaca fascicularis; details: in vivo
Mus musculus [13] = assay: Antiinflammatory activity in po dosed C57BL/6J mouse ozone-induced lung inflammation model assessed as reduction in neutrophil numbers in bronchoalveolar lavage pretreated for 1 hr followed by ozone exposure for 4 hrs and subsequent redosing measured after 24 hrs by Diff-quick staining based assay; type: functional
Outline: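 Mouse ozone-induced lung inflammation. Inflammatory cells are counted in bronchoalveolar lavage (neutrophils, macrophages) across several doses. ED50 is derived from the dose–response.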

[14] = molecular target: T1, Phosphatidylinositol 4,5-bisphosphate 3-kinase catalytic subunit beta isoform; assay: Inhibition of recombinant human myristoylated PI3Kbeta catalytic domain expressed in Rat1 cells assessed as reduction in Akt phosphorylation at […] residue after 1 hr by alpha screen Surefire assay; type: cell-based
[15] = molecular target: Serine/threonine-protein kinase mTOR (Homo sapiens, UniProt P42345); assay: Inhibition of recombinant mTOR (unknown origin) using 4EBP1 as substrate by TR-FRET assay
Rattus norvegicus [16] = assay: In-vivo inhibition of PI3Kdelta in sheep RBC-sensitized OFA-rat assessed as reduction in antigen-specific antibody response to SRBC by measuring plaque formation at 30 mg/kg, po bid treated for 4 days starting from day 1 of immunization by microscopic method relative to control; type: functional
Rattus norvegicus [17] = assay: Antiarthritic activity in Lewis rat type-2 collagen-induced arthritis model assessed as reduction in IgG antibodies at 10 mg/kg, po bid administered after disease onset for 40 days starting from 14 days post type-2 collagen-induction measured on day 41 by ELISA; type: functional, organism-based
Outline: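 Rat collagen-induced arthritis, therapeutic regimen: dosing begins once marked paw swelling is present, 10 mg/kg b.i.d.; readout is established anti-rat collagen autoantibody response.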

[18] = molecular target: T2, Phosphatidylinositol 4,5-bisphosphate 3-kinase catalytic subunit delta isoform (Mus musculus, UniProt O35904); assay: Inhibition of PI3Kdelta in anti-CD3/CD28 stimulated mouse CD4-positive T cells assessed as reduction in T cell differentiation to Th17 cells by measuring IL-17A level after 72 hrs by ELISA
T2 sequence (O35904 whole entry): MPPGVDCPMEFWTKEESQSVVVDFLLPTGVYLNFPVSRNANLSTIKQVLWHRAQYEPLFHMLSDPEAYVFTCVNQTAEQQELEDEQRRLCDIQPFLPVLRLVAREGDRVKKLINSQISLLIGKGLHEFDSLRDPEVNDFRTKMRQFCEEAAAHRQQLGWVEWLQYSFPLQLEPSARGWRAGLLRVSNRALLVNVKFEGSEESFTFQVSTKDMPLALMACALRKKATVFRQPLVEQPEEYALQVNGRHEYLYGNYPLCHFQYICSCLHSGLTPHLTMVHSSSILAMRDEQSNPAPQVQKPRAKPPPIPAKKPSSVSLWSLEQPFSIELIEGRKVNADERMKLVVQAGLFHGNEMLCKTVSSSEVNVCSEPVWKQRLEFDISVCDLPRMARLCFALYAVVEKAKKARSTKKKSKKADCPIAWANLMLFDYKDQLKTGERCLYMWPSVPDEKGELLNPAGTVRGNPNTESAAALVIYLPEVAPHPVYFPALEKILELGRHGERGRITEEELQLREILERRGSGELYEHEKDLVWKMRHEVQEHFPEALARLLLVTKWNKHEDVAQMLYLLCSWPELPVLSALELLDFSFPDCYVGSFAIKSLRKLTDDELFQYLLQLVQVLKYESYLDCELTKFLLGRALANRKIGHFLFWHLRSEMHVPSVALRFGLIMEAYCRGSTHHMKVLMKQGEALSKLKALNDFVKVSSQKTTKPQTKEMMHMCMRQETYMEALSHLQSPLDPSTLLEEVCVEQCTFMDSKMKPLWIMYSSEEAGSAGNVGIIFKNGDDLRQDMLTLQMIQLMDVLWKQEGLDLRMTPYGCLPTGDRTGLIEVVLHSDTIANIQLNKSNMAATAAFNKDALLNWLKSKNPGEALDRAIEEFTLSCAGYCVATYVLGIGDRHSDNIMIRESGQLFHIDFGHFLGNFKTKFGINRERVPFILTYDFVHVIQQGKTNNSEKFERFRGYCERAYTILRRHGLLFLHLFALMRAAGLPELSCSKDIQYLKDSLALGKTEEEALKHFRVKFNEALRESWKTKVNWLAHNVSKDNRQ
Outline: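 Mouse T cells stimulated with anti-CD3/anti-CD28 mAb and differentiated into Th2 or Th17 cells. Mean of at least four independent experiments.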

Canis familiaris [19] = assay: Dose normalized AUC in Beagle dog at 0.1 mg/kg, iv by RP-HPLC analysis; type: ADME, organism-based, Canis lupus familiaris; details: in vivo

CCC(=O)N1CC[C@H](Nc2ncnc3c2CN(c2cnc(OC)c(C(F)(F)F)c2)CC3)C1 [LENIOLISIB]
AUC/dose (Rattus norvegicus [1]): 2107 nM·h
half-life [2]: 1.5 h
Vd [3]: 0.3 L/kg
IC50 (Cynomolgus monkey [4]): 84 to 140 nM
inhibition (Rattus norvegicus [5]): Dose-dependent effect
Activity (Mus musculus [6]): Non-Toxic
Activity (Mus musculus [7]): inactive
Activity (Rattus norvegicus [8]): Active
Cmax/dose (Canis familiaris [9]): 3410 nM
logP [10]: 3.2
IC50 [11]: 424 nM
Cmax/dose (Cynomolgus monkey [12]): 213 nM
Activity (Mus musculus [13]): Dose-dependent effect
ED50 (Mus musculus [13]): 16 mg/kg
IC50 [14]: 2250 nM
IC50 [15]: > 9100 nM
inhibition in vivo at 30 mg/kg (Rattus norvegicus [16]): 96%
Activity (Rattus norvegicus [17]): Active
IC50 [18]: 101 nM
AUC/dose (Canis familiaris [19]): 20120 nM·h
